Screens as filed in PubChem BioAssay.
Lmaj promast: Leishmania major promastigote growth inhibition | Leishmania major promastigotes, resazurin fluorescence viability | inhibition, % at 10 µM | 200,000 compounds, 9% hits | AID 1063;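 also: promastigotes grown with compound for 44 hours at 28 °C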
WT yeast gro inh: growth inhibition of WT yeast, mitochondrial fusion screen; mitochondrial fusion phenotypic screen, WT strain; inhibition, % at 10 µM; 190,000 compounds, 2.1% hits; in the data active = inhibition above about 58%; tested in S. cerevisiae
G6PDH counter: L. mesenteroides G6PDH inhibition counter-screen. Purified L. mesenteroides G6PDH, diaphorase/resazurin coupled fluorescence, 45 min. inhibition, % at 5 µM. 200,000 compounds, 0.12% hits. AID 1020
Diaph act CS: activates diaphorase or chemically reduces, flagging diaphorase assay artifacts; activation factor at 20 µM; Diaphorase/resazurin coupled assay, resorufin fluorescence, 16 min; stronger effect = higher value; 1 = vehicle wells, 0 = NADH-free wells; 190,000 compounds, 0.005% hits;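 active = diaphorase activity raised at least twofold by the compound at 20 µM; inactive = activation factor below 2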
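test system = bacterial diaphorase enzyme (C. kluyveri) | quantity = enzyme 0.07 U/mL final | reagent = NADH substrate 0.114 mM plus resazurin dye 0.1 mM, final | incubation = 16 min enzyme reaction, ambient temperature | buffer or medium = HEPES pH 7.4 buffer with MgCl2 and Tween 20 | signal = fluorescence of resorufin, 544 nm excitation, 590 nm emission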
Diaph inh CS: inhibits diaphorase or chemically oxidizes, flagging diaphorase assay artifacts | diaphorase resazurin-to-resorufin fluorescence, NADH, 16 min; bacterial (C. kluyveri) enzyme, not human | 190,000 compounds, 0.69% hits | inhibition, % at 20 µM;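 active = primary screen inhibition at 20 µM above a set limit, cut at about 50% in these data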
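Benchmarks: positive control wells lacking NADH, neutral wells with DMSO only. System: bacterial diaphorase enzyme (C. kluyveri). Input: 0.14 U/mL diaphorase, enzyme working solution. Detection: resorufin fluorescence, excitation 544 nm, emission 590 nm. Times: 16-min room-temperature incubation before reading.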
Large screens that a line does not name were inactive. This is a sample that favours compounds with a hit; in the whole collection about 11% have one here. Rule as the data show it, unless noted: active = inhibition above about 50%; inactive = the rest.

COC(=O)c1sccc1-n1cccc1C(=O)NCc1ccccc1	none
COc1cccc(/C=N/NC(=O)C(=O)N/N=C/c2cccc(OC)c2O)c1O	none
CCOC(=O)c1cnc2c(cnn2C)c1NCc1ccc(OC)cc1	none
CSCCC(NS(=O)(=O)c1c(Cl)cccc1Cl)C(=O)O (configuration not stated)	none
O=C(NC(=S)Nc1ccc(S(=O)(=O)NC2CCCCC2)cc1)c1cccs1	WT yeast gro inh 64
COCCNC(=O)CNC(=S)N(Cc1ccccc1)Cc1cccnc1	none
Oc1c(Cl)cc(Cl)c2c1NCCC2	Diaph inh CS 64
COc1cc(S(=O)(=O)Nc2ccc3cn[nH]c3c2)ccc1Cl	none
COc1ccc(C(=O)C2CCCN(Cc3ccc(C#CCCO)cc3)C2)cc1F (configuration not stated)	Lmaj promast 50
O=C(O)C1CC(O)CN1C(=O)c1ccco1 (configuration not stated)	none
COc1ccc(S(=O)(=O)N(C(=O)C(C)C)c2ccc3oc(=O)sc3c2)cc1	none
CC(=O)NC(C)C(=O)OCC(=O)c1ccc(-c2ccccc2)cc1 (configuration not stated)	none
CCn1cc(C(=O)O)c(=O)c2cc(F)c(N3CCN(C(=S)NC(=O)c4ccc(F)c(F)c4)CC3)cc21	none
Cc1cccc(C(C)C)c1-n1nnnc1-c1ccccc1	none
O=C(NNC(=O)c1cccnc1)Nc1ccc(Cl)c(Cl)c1	none
O=C(NCC1CCN(c2ccc(S(=O)(=O)N3CCOCC3)cc2)CC1)c1cccc(Cl)c1	Lmaj promast 97
c1ccc(CN(Cc2cccs2)C(c2cccs2)c2nnnn2C2CCCC2)cc1 (configuration not stated)	Lmaj promast 89.3
O=C1OC(c2ccc(F)cc2)=C/C1=C\c1ccc([N+](=O)[O-])o1	Lmaj promast 100.4, WT yeast gro inh 84.9
Cc1ccccc1CN(c1ccc(C(=O)N/N=C/c2ccc(OCC(N)=O)cc2)cc1)S(C)(=O)=O	none
O=C(c1cccc([N+](=O)[O-])c1)N1CCCN(C(=O)c2cccc([N+](=O)[O-])c2)CC1	none
COc1ccccc1C1(CCNS(=O)(=O)c2ccc(C)cc2)CCOC(C(C)C)C1 (configuration not stated)	Lmaj promast 83, WT yeast gro inh 59
CCNCc1ccc(OCc2ccccc2F)c(OC)c1	Lmaj promast 81
CC(C)C(NC(=O)C12CC3CC(CC(C3)C1)C2)C(=O)N/N=C/C1=C(N2CCOCC2)C(=C\c2cccc([N+](=O)[O-])c2)/CC1 (configuration not stated)	Lmaj promast 96.9
CC(=O)c1cn(Cc2ccccc2)c(=O)n(Cc2ccc(F)cc2)c1=O	none
CC(=O)Nc1ccc(S(=O)(=O)NCC(=O)OCC(=O)N2CCCc3ccccc32)cc1	none
COc1cccc(-c2csc(N3CCN(C(=S)Nc4cccc(Cl)c4)CC3)n2)c1	none
CCOc1cc(C)c(Cl)cc1S(=O)(=O)NCc1ccc2c(c1)OCO2	Lmaj promast 100.3
CCN(CC(=O)NCc1ccc(Cl)cc1)S(=O)(=O)c1ccc(NC(C)=O)cc1	none
COc1ccc(C)cc1S(=O)(=O)Nc1cccc(C)c1	none
CC(C)c1ccc(C2NC(=O)CCC2[N+](=O)[O-])cc1 (configuration not stated)	none
N/C(Cc1ccc(Cl)cc1)=N\OC(=O)c1ccc2ccccc2c1	none
CSc1cccc(NC(=S)N2CCC(N(C)C3CCCC3)CC2)c1	Lmaj promast 85
COc1cccc(-c2nc(N3CCCCC3C)c3ccccc3n2)c1O (configuration not stated)	WT yeast gro inh 63.5
O=C(N/N=C\c1cc(Br)cs1)C1COc2ccccc2O1 (configuration not stated)	Lmaj promast 53
CS(=O)(=O)N(CC(=O)NCc1ccco1)c1ccccc1Cl	none
COc1ccc2nc(-c3ccco3)c(-c3ccco3)nc2c1	Diaph inh CS 78.4
COc1ccc(C(=O)C2CCCN(Cc3cnc(N4CCOCC4)s3)C2)c(OC)c1 (configuration not stated)	Lmaj promast 84
COc1ccc(S(=O)(=O)N(CC(C)C)CC(C)C)c2cccnc12	Lmaj promast 72.2
CC(=O)Nc1ccc(N=Nc2ccc(O)cc2)cc1	Lmaj promast 52.1
Cc1ccc(NC(=O)C2=C(O)CCn3c2nc2ccccc23)cc1	Lmaj promast 57
CC(Cc1cccs1)NC(=O)Nc1ccccc1 (configuration not stated)	none
O=CNCCCc1nc2ccccc2n1Cc1cccc2ccccc12	Lmaj promast 93
O=C(Nc1cccnc1)C12CC3CC(CC(C3)C1)C2	none
CCc1cccc(C)c1NC(=S)NCC(c1cccnc1)N1CCOCC1 (configuration not stated)	none
